According to PMC3601665 (Molecular pharmaceutics, 2012):

What was measured:
DU145 cells = experiment: Cytotoxicity assay; type: cell-based; settings: read-out: IC50 (Mean ± SE); DU145, PSMA negative, 72 h, n=6
How it was run: (§1)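 DU145 and LNCaP were grown in RPMI-1640 and PC3 in F-12K, all with 10 % FBS. Cells were seeded at 5,000 per well. After 12 h, test compound (free or micelle-loaded) in PBS was added at 0, 0.1, 1, 5, 10, 50 or 100 μM. PBS and TCA served as negative and positive controls. After 72 h, 55-μM resazurin solution was added for 4 h at 37 °C, then resorufin fluorescence was read (ex 560/em 590 nm). IC50 was taken as the midpoint between controls on each plate.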

PC3 cells = experiment: Cytotoxicity assay; type: cell-based; settings: read-out: IC50 (Mean ± SE); PC3, PSMA negative, 72 h, n=6
How it was run: as §1

LNCaP cells = experiment: Cytotoxicity assay; type: cell-based; settings: for selective cytotoxicity: LNCaP versus DU145 and PC3; for IC50: read-out: IC50 (Mean ± SE), LNCaP, PSMA positive, PTEN-deficient, 72 h, n=6
How it was run: as §1

[1] = tested on: pAkt (Ser-473) in LNCaP cells; experiment: Western blot assay of Akt phosphorylation; type: cell-based; settings: 2-μM drug, 100-ng/mL EGF, 30 min, serum-starved LNCaP
How it was run: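 Cells were lysed in buffer with protease inhibitors, and protein was quantified by BCA. Equal protein amounts were run on 10 % SDS-PAGE and transferred to nitrocellulose. Blots were probed for phospho-Akt (Ser-473) and total Akt, followed by HRP-conjugated secondary antibodies and chemiluminescent detection.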

cell growth = settings: cited from earlier work

Row | Compound | IC50 (DU145 cells) | IC50 (PC3 cells) | selective cytotoxicity (LNCaP cells) | IC50 (LNCaP cells) | phosphorylation of Akt (Ser473) [1] | concentration at which cell growth is significantly inhibited (cell growth)
1 | Cc1cc(C(C)N(CCO)c2ccccc2)c2nc(N3CCOCC3)cc(=O)n2c1 (centres unmarked) [BL05] | 32.4 ± 0.67 µM | 23.4 ± 0.74 µM | selective cytotoxicity to LNCaP cells | 4.04 ± 0.11 µM | inhibited phosphorylation of Akt | –
2 | CC1(C)C(=CC=C2CCCC(C=CC3=[N+](CCCCS(=O)(=O)[O-])c4ccc5ccccc5c4C3(C)C)=C2Cl)N(CCCCS(=O)(=O)[O-])c2ccc3ccccc3c21.[Na+] [IR-820] | – | – | – | – | – | greater than 5 μM
3 | Cc1cc(C(C)Nc2ccccc2)c2nc(N3CCOCC3)cc(=O)n2c1 (centres unmarked) [TGX-221] | 35.6 ± 0.12 µM | 18.2 ± 0.85 µM | selective cytotoxicity to LNCaP cells | 3.98 ± 0.18 µM | inhibited phosphorylation of Akt | –
